Reference: ChEMBL document CHEMBL1121726, “Pyrazolopyrimidine nucleosides. 12. Synthesis and biological activity of certain pyrazolo[3,4-d]pyrimidine nucleosides related to adenosine” (1981)
The source made the active and inactive calls. No cut-off for these calls is given here.

What was measured:
L1210 [1] = assay: Increase in life span of tumor L1210 leukemic mice 1-5 days after 50 mg/kg administered; type: functional, Mus musculus
Summary of the method: (§1)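 Mice bearing L1210 or P388 leukemia were injected with drug at the listed dose per injection on the listed days after tumor-cell inoculation. ILS was the percentage increase in life span of treated mice over untreated tumor-bearing controls.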

L1210 [2] = assay: In vitro inhibition of growth of L1210 mouse leukemic cells; type: functional; conditions: read-out: ID50 (the source's name)
Summary of the method: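 L1210 cells grown in static suspension culture in Fischer's medium for leukemic cells of mice, exposed to a range of test-compound concentrations. Growth rate measured over 3 days.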

L1210 [3] = assay: Toxicity against L1210 leukemic cells 1-5 days after administration of 50 mg/kg of the compound; Yes; type: functional, organism-based; set-up: dose 50 mg/kg; conditions: Mus musculus
Summary of the method: (§2)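 Mice bearing L1210 or P388 leukemia were injected at the stated dose per injection on the listed days after tumor-cell inoculation. Host toxicity scores whether higher doses on the same schedule caused drug-induced shortening of life span: y = yes, n = no, nt = no higher dose tested.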

L1210 [4] = assay: […] against L1210 leukemic cells 1-5 days after administration of 50 mg/kg of the compound; Yes; type: functional, organism-based; set-up: dose 50 mg/kg; conditions: Mus musculus
L1210 [5] = assay: Increase in life span of tumor L1210 leukemic mice 1-5 day after 50 mg/kg administered; type: functional, Mus musculus; summary of the method: as §1
L1210 [6] = assay: Increase in life span of tumor L1210 leukemic mice 1-5 days after 25 mg/kg administered; type: functional, Mus musculus; summary of the method: as §1
P388 [7] = assay: Toxicity against P388 leukemic cells 1,5,9 days after administration of 100 mg/kg of the compound; Yes; conditions: Mus musculus
L1210 [8] = assay: Number of mice surviving 1-5 days after 25 mg/kg administered; 1/12; type: functional, Mus musculus
P388 [9] = assay: Increase in life span of tumor P388 leukemic mice 1,5,9 days after 100 mg/kg administered
L1210 [10] = assay: Toxicity against L1210 leukemic cells 1-5 days after administration of 25 mg/kg of the compound; Yes; type: functional, organism-based; set-up: dose 25 mg/kg; conditions: Mus musculus; summary of the method: as §2
L1210 [11] = assay: Toxicity against L1210 leukemic cells 1-9 days after administration of 200 mg/kg of the compound; Yes; type: functional, organism-based; set-up: dose 200 mg/kg; conditions: Mus musculus; summary of the method: as §2
L1210 [12] = assay: Increase in life span of tumor L1210 leukemic mice 1-9 day after 200 mg/kg administered; type: functional, Mus musculus; summary of the method: as §1
P388 [13] = assay: Toxicity against P388 leukemic cells 1-9 days after administration of 40 mg/kg of the compound; Yes; type: functional, organism-based; set-up: dose 40 mg/kg; conditions: Mus musculus
Summary of the method: (§3)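 Host toxicity was scored in leukemia-bearing mice as drug-induced shortening of life span when higher doses were given on the same schedule: y = yes, n = no, nt = no higher dose tested.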

P388 [14] = assay: Increase in life span of tumor P388 leukemic mice 1-9 days after 40 mg/kg administered; type: functional, Mus musculus; summary of the method: as §1
L1210 [15] = assay: Number of mice surviving 1 day after 25 mg/kg administered; 2/12; type: functional, Mus musculus
L1210 [16] = assay: Increase in life span of tumor L1210 leukemic mice 1-5 day after 400 mg/kg administered; type: functional, Mus musculus; summary of the method: as §1
L1210 [17] = assay: […] against L1210 leukemic cells 1-5 days after administration of 400 mg/kg of the compound; No higher dose tested; type: functional, organism-based; set-up: dose 400 mg/kg; conditions: Mus musculus
L1210 [18] = assay: Increase in life span of tumor L1210 leukemic mice 1-5 days after 400 mg/kg administered; type: functional, Mus musculus; summary of the method: as §1
L1210 [19] = assay: Toxicity against L1210 leukemic cells 1-5 days after administration of 400 mg/kg of the compound; nt= No higher dose tested; type: functional, organism-based; set-up: dose 400 mg/kg; conditions: Mus musculus; summary of the method: as §2
L1210 [20] = assay: Increase in life span of tumor L1210 leukemic mice 1-9 days after 100 mg/kg administered; type: functional, Mus musculus; summary of the method: as §1
L1210 [21] = assay: Toxicity against L1210 leukemic cells 1-9 days after administration of 100 mg/kg of the compound; nt= No higher dose tested; type: functional, organism-based; set-up: dose 100 mg/kg; conditions: Mus musculus; summary of the method: as §2
L1210 [22] = assay: Toxicity against L1210 leukemic cells 1-9 days after administration of 400 mg/kg of the compound; No higher dose tested; type: functional, organism-based; set-up: dose 400 mg/kg; conditions: Mus musculus; summary of the method: as §2
L1210 [23] = assay: Increase in life span of tumor L1210 leukemic mice 1-9 days after 400 mg/kg administered; type: functional, Mus musculus; summary of the method: as §1
P388 [24] = assay: Toxicity against P388 leukemic cells 1-9 days after administration of 6 mg/kg of the compound; y= Yes; type: functional, organism-based; set-up: dose 6 mg/kg; conditions: Mus musculus; summary of the method: as §3
L1210 [25] = assay: Number of mice surviving 1-5 days after 200 mg/kg administered; 2/6; type: functional, Mus musculus
L1210 [26] = assay: Toxicity against L1210 leukemic cells 1-5 days after administration of 200 mg/kg of the compound; nt= No higher dose tested; type: functional, organism-based; set-up: dose 200 mg/kg; conditions: Mus musculus; summary of the method: as §3
P388 [27] = assay: Increase in life span of tumor P388 leukemic mice 1-9 days after 6 mg/kg administered; type: functional, Mus musculus; summary of the method: as §1
L1210 [28] = assay: Increase in life span of tumor L1210 leukemic mice 1-5 days after 200 mg/kg administered; type: functional, Mus musculus; summary of the method: as §1
L1210 [29] = assay: […] against L1210 leukemic cells 1-5 days after administration of 200 mg/kg of the compound; Yes; type: functional, organism-based; set-up: dose 200 mg/kg; conditions: Mus musculus
L1210 [30] = assay: Increase in life span of tumor L1210 leukemic mice 1-5 days after 12.5 mg/kg administered; type: functional, Mus musculus; summary of the method: as §1
L1210 [31] = assay: […] against L1210 leukemic cells 1-5 days after administration of 12.5 mg/kg of the compound; Yes; conditions: Mus musculus

In the case of `CNc1ncnc2c1cnn2C1O[C@H](CO)[C@@H](O)[C@H]1O` (stereo partly specified), the ILS (L1210 [1]) is reported as 4, the IC50 (L1210 [2]) is reported as > 100000 nM and the Toxicity (L1210 [3]) is reported as “Active”.

In the case of `CN(C)/C=N/c1ncnc2c1cnn2C1O[C@H](CO)[C@@H](O)[C@H]1O` (stereo partly specified), the Toxicity (L1210 [4]) is reported as “Active”, the ILS (L1210 [5]) is reported as 12 and the IC50 (L1210 [2]) is reported as 600 nM.

With `N/C(=N\O)c1nn(C2O[C@H](CO)[C@@H](O)[C@H]2O)c2ncnc(N)c12` (stereo partly specified) the ILS (L1210 [6]) was 78, the Toxicity (P388 [7]) was “Active” and the IC50 (L1210 [2]) was 180 nM. For the same compound, the Cures (L1210 [8]) was 1, the ILS (P388 [9]) was 33 and the Toxicity (L1210 [10]) was “Active”.

For `OC[C@H]1OC(n2ncc3cncnc32)[C@H](O)[C@@H]1O` (stereo partly specified), the Toxicity (L1210 [11]) was “Active”, the IC50 (L1210 [2]) was > 100000 nM and the ILS (L1210 [12]) was -3.

`N=C(N)c1nn(C2O[C@H](CO)[C@@H](O)[C@H]2O)c2ncnc(N)c12` (stereo partly specified) was tested, and the ILS (L1210 [6]) was 98, the Toxicity (P388 [13]) was “Active” and the ILS (P388 [14]) was 29. The Cures (L1210 [15]) was 2 and the Toxicity (L1210 [10]) was “Active”.

With `COc1ncnc2c1cnn2C1O[C@H](CO)[C@@H](O)[C@H]1O` (stereo partly specified) the ILS (L1210 [16]) was 12 and the Toxicity (L1210 [17]) was “No higher dose tested”.

For `O=c1[nH]cnc2c1cnn2[C@@H]1O[C@H](CO)[C@@H](O)[C@H]1O`, the ILS (L1210 [18]) was 2 and the Toxicity (L1210 [19]) was “No higher dose tested”.

In the case of `N#Cc1nn(C2O[C@H](CO)[C@@H](O)[C@H]2O)c2ncnc(N)c12` (stereo partly specified), the ILS (L1210 [20]) is reported as 27, the IC50 (L1210 [2]) is reported as 79 nM and the Toxicity (L1210 [21]) is reported as “No higher dose tested”.

For `OC[C@H]1OC(n2ncc3c(NCc4ccco4)ncnc32)[C@H](O)[C@@H]1O` (stereo partly specified), the Toxicity (L1210 [22]) was “No higher dose tested”, the ILS (L1210 [23]) was 6 and the IC50 (L1210 [2]) was > 100000 nM.

For `NC(=O)c1nn(C2O[C@H](CO)[C@@H](O)[C@H]2O)c2ncnc(N)c12` (stereo partly specified), the Toxicity (P388 [24]) was “No higher dose tested”, the Cures (L1210 [25]) was 2 and the Toxicity (L1210 [26]) was “No higher dose tested”. For the same compound, the IC50 (L1210 [2]) was 100 nM, the ILS (P388 [27]) was 90 and the ILS (L1210 [28]) was 136.

With `O=[N+]([O-])c1ccc(CSc2ncnc3c2cnn3C2O[C@H](CO)[C@@H](O)[C@H]2O)cc1` (stereo partly specified) the Toxicity (L1210 [29]) was “Active” and the ILS at 200 mg/kg (L1210 [28]; Mus musculus, L1210) was 1%.

In the case of `OC[C@H]1OC(n2ncc3c(NO)ncnc32)[C@H](O)[C@@H]1O` (stereo partly specified), the ILS (L1210 [30]) is reported as 14, the Toxicity (L1210 [31]) is reported as “Active” and the IC50 (L1210 [2]) is reported as 10000 nM.
